The source made the active and inactive calls. The calls are words filed in the database; no cut-off is given here.
Experiments:
[1] = tested on: CAKI-1; assay: cells; details: Homo sapiens, CAKI-1, 168 h, read-out: pIC50 (converted)
[2] = tested on: MDA-MB-468; assay: Induction of apoptosis in human MDA-MB-468 cells assessed as viable cells at 1 uM measured after 72 hrs in presence of PARP inhibitor olaparib by Annexin V-FITC/propidium iodide staining based flow cytometry (reference value: 95.2%); assay type: functional; details: MDA-MB-468, 72 h, read-out: Activity
[3] = Toxicity in BALB/c mouse xenografted with human MDA-MB-468 cells assessed as mortality at 27.5 mg/kg, ip administered every 2 days for 34 days; assay type: organism-based; details: in vivo
How it was run: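 Nude mice bearing subcutaneous right-flank MDA-MB-468 tumours (2 × 10^6 exponential-phase cells implanted). Randomised at about 100 mm³ tumour volume; 6 mice per group. Dosed ip every 2 days for 34 days. Vehicle controls received PBS with 5% DMSO. Body weight and tumour size recorded every 2 days; tumour volume calculated as ab²/2 from caliper diameters.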

[4] = tested on: MDA-MB-468; assay: Inhibition of PI3K in human MDA-MB-468 cells assessed as reduction in BRCA1 mRNA level at 1 uM in presence of PARP inhibitor olaparib by Trizol reagent-based RT-PCR analysis; assay type: cell-based
How it was run: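 Total RNA from treated MDA-MB-468 cells extracted with TRIzol. BRCA1 or BRCA2 mRNA quantified by real-time PCR with GAPDH as internal control. Results given as fold change relative to the internal control. Mean ± SD of three independent experiments.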

[5] = tested on: MDA-MB-468; assay: Induction of apoptosis in human MDA-MB-468 cells assessed as late apoptotic cells at 1 uM measured after 72 hrs in presence of PARP inhibitor olaparib by Annexin V-FITC/propidium iodide staining based flow cytometry (reference value: 0.78%); assay type: functional
[6] = tested on: MDA-MB-468; assay: Antitumor activity against human MDA-MB-468 cells xenografted in BALB/c mouse assessed as tumor growth inhibition at 27.5 mg/kg, ip administered every 2 days for 34 days and measured at 2 days interval during compound dosing in presence of PARP inhibitor olaparib relative to control; assay type: functional; details: MDA-MB-468, ip, read-out: TGI
[7] = tested on: MDA-MB-231; assay: cells; details: Homo sapiens, MDA-MB-231, 168 h, read-out: pIC50 (converted)
[8] = tested on: MDA-MB-468; assay: Induction of apoptosis in human MDA-MB-468 cells xenografted in BALB/c mouse assessed as increase in cleaved PARP expression at 50 mg/kg, ip administered every 2 days for 34 days measured post last dose by Western blot analysis; assay type: functional, organism-based
[9] = tested on: Mus musculus; assay: In vivo inhibition of PI3K in BALB/c mouse xenografted with human MDA-MB-468 cells assessed as reduction in AKT phosphorylation at S473 residue at 50 mg/kg, ip administered every 2 days for 34 days measured post-last dose by Western blot analysis; assay type: functional, organism-based
[10] = molecular target: Phosphatidylinositol 4,5-bisphosphate 3-kinase catalytic subunit gamma isoform (Homo sapiens, UniProt P48736); assay: Inhibition of PI3Kgamma (unknown origin) using PIP2 as substrate measured after 1 hr by ADP-glo plus luminescence assay
[11] = tested on: HCC1937; assay: Potency index, ratio of BKM120 IC50 to test compound IC50 for antiproliferative activity against human HCC1937 cells; assay type: functional
[12] = molecular target: Phosphatidylinositol 4,5-bisphosphate 3-kinase catalytic subunit beta isoform (Homo sapiens, UniProt P42338); assay: Inhibition of PI3Kbeta (unknown origin) using PIP2 as substrate measured after 1 hr by ADP-glo plus luminescence assay
[13] = tested on: MDA-MB-231; assay: Potency index, ratio of BKM120 IC50 to test compound IC50 for antiproliferative activity against human MDA-MB-231 cells; assay type: functional
[14] = tested on: MDA-MB-468; assay: Inhibition of PI3K in human MDA-MB-468 cells assessed as reduction in AKT phosphorylation at S473 residue at 1 uM measured after 6 to 72 hrs by Western blot analysis; assay type: cell-based
How it was run: (§1)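 MDA-MB-468 cells seeded overnight, then exposed for 6 h; control medium contained 1‰ DMSO. Lysates run on 8–12% SDS-PAGE and transferred to PVDF. Blots blocked in 5% BSA/TBST and probed for pAKT-Ser473/total AKT or pS6-Ser240/total S6, with β-actin as loading control. HRP secondary with ECL detection; bands quantified by densitometry. Three independent experiments.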

[15] = molecular target: Poly [ADP-ribose] polymerase 2 (Homo sapiens, UniProt Q9UGN5); assay: Inhibition of recombinant human PARP2 using histone as substrate after 1 hr in presence of biotinylated NAD+ by ELISA
[16] = tested on: Mus musculus; assay: In vivo activation of ERK in BALB/c mouse xenografted with human MDA-MB-468 cells assessed as increase in ERK autophosphorylation at T202 residue at 50 mg/kg, ip administered every 2 days for 34 days measured post-last dose by Western blot analysis; assay type: functional, organism-based
[17] = tested on: MDA-MB-468; assay: Inhibition of PI3K in human MDA-MB-468 cells assessed as increase in gammaH2AX foci formation at 1 uM measured after 72 hrs by DAPI staining based immunofluorescence microscopic analysis; assay type: cell-based
How it was run: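 MDA-MB-468 cells on coverslips given drugs for 72 h. Fixed in 3% formaldehyde, permeabilized with 0.1% Triton X-100, blocked in 10% FBS/PBS, then rabbit anti-γH2AX (Ser139) overnight at 4 °C. Secondary antibody and DAPI stain followed. About 200 cells scored for foci; a cell was positive with more than 5 foci. Three independent experiments.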

[18] = tested on: MDA-MB-468; assay: Inhibition of PI3K in human MDA-MB-468 cells assessed as reduction in pS6 phosphorylation at S240 residue at 1 uM measured after 6 to 72 hrs by Western blot analysis; assay type: cell-based
How it was run: as §1

[19] = tested on: MDA-MB-468; assay: Induction of apoptosis in human MDA-MB-468 cells assessed as increase in cleaved PARP level at 1 uM […] by Western blot analysis; assay type: functional, cell-based
[20] = tested on: Mus musculus; assay: In vivo inhibition of PI3K in BALB/c mouse xenografted with human MDA-MB-468 cells assessed as reduction in pS6 phosphorylation at S240 residue at 50 mg/kg, ip administered every 2 days for 34 days measured post-last dose by Western blot analysis; assay type: functional, organism-based
[21] = tested on: MDA-MB-468; assay: Antitumor activity against human MDA-MB-468 cells xenografted in BALB/c mouse assessed as tumor growth inhibition at 50 mg/kg, ip administered every 2 days for 34 days and measured at 2 days interval during compound dosing relative to control; assay type: functional; details: MDA-MB-468, ip, read-out: TGI
[22] = molecular target: Poly [ADP-ribose] polymerase 1 (Homo sapiens, UniProt P09874); assay: Inhibition of recombinant human PARP1 using histone as substrate after 1 hr in presence of biotinylated NAD+ by ELISA
Poly [ADP-ribose] polymerase 1, sequence (P09874 whole entry): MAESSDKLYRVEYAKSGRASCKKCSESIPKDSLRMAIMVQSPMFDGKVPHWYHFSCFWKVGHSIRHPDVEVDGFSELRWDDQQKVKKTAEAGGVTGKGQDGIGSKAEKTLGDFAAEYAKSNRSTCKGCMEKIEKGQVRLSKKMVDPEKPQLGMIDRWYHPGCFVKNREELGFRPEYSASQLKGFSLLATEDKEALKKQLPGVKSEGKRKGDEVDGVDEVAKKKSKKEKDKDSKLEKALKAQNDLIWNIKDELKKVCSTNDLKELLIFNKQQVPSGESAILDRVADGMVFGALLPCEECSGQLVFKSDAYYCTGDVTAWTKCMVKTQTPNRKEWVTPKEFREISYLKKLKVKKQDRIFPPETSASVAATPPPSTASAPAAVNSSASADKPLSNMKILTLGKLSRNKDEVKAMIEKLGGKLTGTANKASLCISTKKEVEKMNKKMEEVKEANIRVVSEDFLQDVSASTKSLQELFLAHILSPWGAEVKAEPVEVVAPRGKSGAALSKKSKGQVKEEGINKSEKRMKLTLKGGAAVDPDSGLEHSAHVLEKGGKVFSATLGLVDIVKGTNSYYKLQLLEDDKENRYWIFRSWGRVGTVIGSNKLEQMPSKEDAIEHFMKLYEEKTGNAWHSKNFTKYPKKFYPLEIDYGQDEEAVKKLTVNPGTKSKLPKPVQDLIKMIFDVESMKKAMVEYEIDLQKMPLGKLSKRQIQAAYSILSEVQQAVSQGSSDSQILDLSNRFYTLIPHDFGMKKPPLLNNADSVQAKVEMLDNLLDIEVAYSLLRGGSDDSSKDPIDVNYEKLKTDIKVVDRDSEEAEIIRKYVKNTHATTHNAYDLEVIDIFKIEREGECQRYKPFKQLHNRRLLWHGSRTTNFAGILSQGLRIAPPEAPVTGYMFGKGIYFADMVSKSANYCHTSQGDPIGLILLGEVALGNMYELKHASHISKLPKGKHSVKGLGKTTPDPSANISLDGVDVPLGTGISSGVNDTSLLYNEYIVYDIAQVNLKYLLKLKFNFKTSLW

Phosphatidylinositol 4,5-bisphosphate 3-kinase catalytic subunit gamma isoform, sequence (P48736 whole entry, canonical isoform): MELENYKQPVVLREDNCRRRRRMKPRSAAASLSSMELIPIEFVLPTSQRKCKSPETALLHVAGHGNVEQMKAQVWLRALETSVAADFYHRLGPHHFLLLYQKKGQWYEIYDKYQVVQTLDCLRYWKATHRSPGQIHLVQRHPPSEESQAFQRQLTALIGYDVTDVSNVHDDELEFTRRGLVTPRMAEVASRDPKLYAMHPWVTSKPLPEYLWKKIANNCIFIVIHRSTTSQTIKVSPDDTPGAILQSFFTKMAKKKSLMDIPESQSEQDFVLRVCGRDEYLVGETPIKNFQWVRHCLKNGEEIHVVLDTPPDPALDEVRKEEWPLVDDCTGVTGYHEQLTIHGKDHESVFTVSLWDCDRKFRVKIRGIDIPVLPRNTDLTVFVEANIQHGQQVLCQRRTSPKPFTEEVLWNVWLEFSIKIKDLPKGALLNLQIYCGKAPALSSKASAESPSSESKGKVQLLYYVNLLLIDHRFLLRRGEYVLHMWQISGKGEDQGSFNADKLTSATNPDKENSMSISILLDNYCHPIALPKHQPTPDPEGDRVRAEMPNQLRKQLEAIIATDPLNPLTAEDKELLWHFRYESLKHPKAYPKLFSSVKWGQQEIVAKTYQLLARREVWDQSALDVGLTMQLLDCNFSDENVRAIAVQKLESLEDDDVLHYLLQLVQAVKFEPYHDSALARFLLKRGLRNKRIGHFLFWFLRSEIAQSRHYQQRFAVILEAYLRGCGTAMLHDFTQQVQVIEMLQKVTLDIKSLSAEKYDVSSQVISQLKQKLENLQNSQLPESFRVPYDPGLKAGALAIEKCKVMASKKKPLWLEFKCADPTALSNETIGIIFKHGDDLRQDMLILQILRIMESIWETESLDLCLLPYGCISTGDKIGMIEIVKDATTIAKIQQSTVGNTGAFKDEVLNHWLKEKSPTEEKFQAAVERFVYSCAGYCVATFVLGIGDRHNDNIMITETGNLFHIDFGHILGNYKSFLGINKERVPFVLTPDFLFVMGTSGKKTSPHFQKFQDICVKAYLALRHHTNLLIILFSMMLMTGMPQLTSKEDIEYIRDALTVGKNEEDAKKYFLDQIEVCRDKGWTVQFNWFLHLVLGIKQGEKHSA
Poly [ADP-ribose] polymerase 2, sequence (Q9UGN5 whole entry): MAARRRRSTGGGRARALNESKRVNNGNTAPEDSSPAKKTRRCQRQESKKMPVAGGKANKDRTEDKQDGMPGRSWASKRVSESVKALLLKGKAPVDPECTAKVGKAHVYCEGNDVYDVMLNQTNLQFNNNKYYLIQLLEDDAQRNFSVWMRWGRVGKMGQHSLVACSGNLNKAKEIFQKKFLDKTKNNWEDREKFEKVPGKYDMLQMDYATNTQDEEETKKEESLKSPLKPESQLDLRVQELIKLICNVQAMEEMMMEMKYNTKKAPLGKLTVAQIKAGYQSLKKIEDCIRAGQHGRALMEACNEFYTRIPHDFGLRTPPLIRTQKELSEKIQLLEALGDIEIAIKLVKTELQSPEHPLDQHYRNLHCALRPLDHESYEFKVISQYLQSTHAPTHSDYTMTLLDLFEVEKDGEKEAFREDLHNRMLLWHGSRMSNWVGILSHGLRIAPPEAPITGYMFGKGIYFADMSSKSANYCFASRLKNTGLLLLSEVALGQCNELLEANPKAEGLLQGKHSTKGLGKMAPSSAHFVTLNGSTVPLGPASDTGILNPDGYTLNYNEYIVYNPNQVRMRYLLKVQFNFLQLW
Phosphatidylinositol 4,5-bisphosphate 3-kinase catalytic subunit beta isoform, sequence (P42338 whole entry, canonical isoform): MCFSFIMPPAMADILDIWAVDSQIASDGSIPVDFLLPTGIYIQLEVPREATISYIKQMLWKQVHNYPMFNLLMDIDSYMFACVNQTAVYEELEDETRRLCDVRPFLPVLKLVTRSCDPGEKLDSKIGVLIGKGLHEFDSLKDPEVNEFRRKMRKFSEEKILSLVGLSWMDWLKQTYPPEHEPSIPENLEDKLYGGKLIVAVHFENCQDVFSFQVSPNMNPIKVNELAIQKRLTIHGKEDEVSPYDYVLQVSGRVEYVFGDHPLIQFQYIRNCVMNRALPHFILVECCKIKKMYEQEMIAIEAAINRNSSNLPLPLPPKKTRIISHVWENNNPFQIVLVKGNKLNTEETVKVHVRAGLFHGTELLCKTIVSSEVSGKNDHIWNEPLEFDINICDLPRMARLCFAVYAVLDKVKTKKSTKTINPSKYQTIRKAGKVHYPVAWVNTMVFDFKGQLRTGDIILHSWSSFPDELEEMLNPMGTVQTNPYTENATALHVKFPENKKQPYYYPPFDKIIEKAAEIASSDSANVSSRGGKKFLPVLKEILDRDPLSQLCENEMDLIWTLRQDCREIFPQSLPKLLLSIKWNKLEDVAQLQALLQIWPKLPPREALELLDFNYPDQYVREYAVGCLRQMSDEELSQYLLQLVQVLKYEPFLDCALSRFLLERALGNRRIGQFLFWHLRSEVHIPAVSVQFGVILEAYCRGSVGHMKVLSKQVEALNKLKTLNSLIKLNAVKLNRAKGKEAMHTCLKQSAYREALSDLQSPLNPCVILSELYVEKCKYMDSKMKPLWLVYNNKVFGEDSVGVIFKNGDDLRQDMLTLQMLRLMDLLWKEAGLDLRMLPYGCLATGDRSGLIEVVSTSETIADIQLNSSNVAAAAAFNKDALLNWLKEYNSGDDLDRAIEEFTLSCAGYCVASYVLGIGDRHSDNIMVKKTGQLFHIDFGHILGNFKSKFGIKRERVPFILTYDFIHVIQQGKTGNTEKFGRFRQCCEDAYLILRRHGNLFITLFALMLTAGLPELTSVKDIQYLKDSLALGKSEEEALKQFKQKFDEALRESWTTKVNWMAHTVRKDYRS

For `Nc1cc(C(F)(F)F)c(-c2cc(N3CCOCC3)nc(N3CCOCC3)n2)cn1` [BUPARLISIB], the IC50 [1] was 1860 nM, the viability at 1 µM [2] was 81.5% and the Activity [3] was “Non-Toxic”. For the same compound, the inhibition [4] was “Active”, the Activity [5] was 7.84% and the inhibition in vivo at 27.5 mg/kg [6] was 48.4%. The IC50 [7] was 1580 nM.

For `Nc1cc(C(F)(F)F)c(-c2nc3c(c(N4CCOCC4)n2)CCN(C(=O)c2cc(Cc4n[nH]c(=O)c5ccccc45)ccc2F)C3)cn1`, the Activity [8] was “Active”, the inhibition [9] was “Active” and the IC50 [10] was 832 nM. The “Ratio IC50” value [11] was “>=4”, the IC50 [12] was 288 nM and the “Ratio IC50” value [13] was “>=4”. For the same compound, the inhibition [14] was “Active”, the IC50 [15] was 3.63 nM and the Activity [16] was “Active”. For the same compound, the inhibition [17] was “Active”, the inhibition [18] was “Active” and the Activity [19] was “Active”. The inhibition [20] was “Active”, the inhibition in vivo at 50 mg/kg [21] was 73.4% and the IC50 [22] was 6.03 nM.
